Assay results collected from several papers.
Lines come from different studies, so protocols differ.
Target: NUAK family SNF1-like kinase 1 (NUAK1, Homo sapiens, UniProt O60285)
One construct used (O60285 1-661): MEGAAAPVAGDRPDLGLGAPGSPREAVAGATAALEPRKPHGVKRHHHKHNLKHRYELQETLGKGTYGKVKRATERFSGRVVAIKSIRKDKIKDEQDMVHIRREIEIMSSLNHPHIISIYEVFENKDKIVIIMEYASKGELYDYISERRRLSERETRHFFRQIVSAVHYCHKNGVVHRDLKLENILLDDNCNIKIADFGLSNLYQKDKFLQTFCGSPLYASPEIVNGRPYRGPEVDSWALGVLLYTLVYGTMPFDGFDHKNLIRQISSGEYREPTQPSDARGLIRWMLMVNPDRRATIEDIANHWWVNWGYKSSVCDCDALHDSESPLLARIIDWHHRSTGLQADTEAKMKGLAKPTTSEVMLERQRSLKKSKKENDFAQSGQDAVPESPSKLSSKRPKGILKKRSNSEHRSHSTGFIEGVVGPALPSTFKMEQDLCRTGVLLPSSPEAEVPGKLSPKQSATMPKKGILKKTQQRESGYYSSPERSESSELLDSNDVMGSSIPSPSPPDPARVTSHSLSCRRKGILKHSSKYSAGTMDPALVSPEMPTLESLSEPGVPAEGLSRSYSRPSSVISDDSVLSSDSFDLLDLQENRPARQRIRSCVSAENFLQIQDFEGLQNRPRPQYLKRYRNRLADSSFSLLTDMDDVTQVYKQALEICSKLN

C#Cc1cccc(Nc2ncnc3cc(OCCOC)c(OCCOC)cc23)c1 — remaining signal (cell-free assay; 0.5 µM): 98%
Cc1ccc(Nc2nccc(N(C)c3ccc4c(C)n(C)nc4c3)n2)cc1S(N)(=O)=O — inhibition (enzyme activity; inhibitor; 10 µM): 76%
NS(=O)(=O)c1cc(NC(=O)C2(c3ccccc3Cl)CC2)ccc1Oc1cccc(Cl)c1 — remaining binding (cell-free assay; competition with immobilised ligand; 1 µM): 95%
Cc1ccc(NC(=O)c2ccc(C)c(C(F)(F)F)c2)cc1C#Cc1nn(C2CCC(O)CC2)c2ncnc(N)c12 (stereo not drawn) — remaining signal (cell-free assay; 10 µM): 108%
O=C1Nc2ccc(Cl)cc2C1=Cc1cc(Cl)c(O)c(Cl)c1 — remaining signal (cell-free assay; 0.5 µM): 72.5%
COc1cc(/C=C/C(=O)CC(=O)/C=C/c2ccc(O)c(OC)c2)ccc1O — activity vs control (enzyme activity; inhibitor; 1 µM): 55%
O=C(Nc1ccc(Oc2ccc(F)cc2)cc1)N1CCc2ncccc2[C@H]1c1ccc(F)cc1 — remaining binding (cell-free assay; competition with immobilised ligand; 1 µM): 92%
Cc1nn(CC(F)(F)F)cc1Nc1nccc(NCc2ccc(S(N)(=O)=O)cc2)n1 — remaining activity (enzyme activity; inhibitor; radiometric; 1 µM): 94%
CO[C@H]1CC[C@H](CNc2ccc(S(=O)(=O)NC(=O)c3ccc(N4CCN(CC5=C(c6ccc(Cl)cc6)CC(C)(C)CC5)CC4)cc3Oc3cnc4[nH]ccc4c3)cc2[N+](=O)[O-])CC1 — remaining binding (cell-free assay; competition with immobilised ligand; 1 µM): 100%
CN(C)C1CCN(CC#Cc2nn(C3CCCC3)c3nc(NCc4ccccc4)ncc23)C1 (stereo not drawn) — inhibition (enzyme activity; inhibitor; FRET; 1 µM): 10%
Cc1cc(NC(=O)c2cccc3cc(-c4cccc5[nH]nc(N)c45)ccc23)ccc1F — activity vs control (enzyme activity; inhibitor; 0.1 µM): 100%
O=C(NCCCNc1nc(Nc2cccc(NC(=O)N3CCCC3)c2)ncc1Br)C1CCC1 — remaining activity (enzyme activity; inhibitor; radiometric; 1 µM): 0%
CCc1ccccc1C(=O)Nc1n[nH]c2c(C)c(F)c(C3C(C#N)=C(C)N(C)C(C)=C3C#N)cc12 — remaining binding (cell-free assay; competition with immobilised ligand; 1 µM): 33%
c1cc(CN2CCOCC2)cc(Nc2nccc(NCCc3cnc[nH]3)n2)c1 — remaining activity (enzyme activity; inhibitor; radiometric; 1 µM): 14%
CNC(=O)c1cc(Oc2ccc(NC(=O)Nc3ccc(Cl)c(C(F)(F)F)c3)cc2)ccn1 — inhibition (enzyme activity; inhibitor; 0.3 µM): -3%
O=C1NC(=O)c2cc(Nc3ccc(F)cc3)c(Nc3ccc(F)cc3)cc21 — remaining signal (cell-free assay; 0.5 µM): 94%
COc1cc(-c2cn(C3CCc4c(F)cccc4N(CC(F)(F)F)C3=O)nn2)ccc1-n1cnc(C)c1 (stereo not drawn) — remaining binding (cell-free assay; competition with immobilised ligand; 1 µM): 100%
Cc1nn(CC(F)(F)F)cc1Nc1ncc(Br)c(NCCCNC(=O)C2CCC2)n1 — remaining activity (enzyme activity; inhibitor; radiometric; 1 µM): 22%
Nc1ncnc2occ(-c3ccc(NC(=O)Nc4cc(C(F)(F)F)ccc4F)cc3)c12 — remaining signal (cell-free assay; inhibitor; 20 µM): 70%
O=C(NCCCNc1nc(Nc2cccc(CN3CCOCC3)c2)ncc1C1CC1)C1CCC1 — remaining activity (enzyme activity; inhibitor; radiometric; 1 µM): 31%
CNC(=O)Nc1ccc2c(c1)CC[C@@]21OC(=O)N(CC(=O)N(Cc2ccc(F)cc2)[C@@H](C)C(F)(F)F)C1=O — remaining binding (cell-free assay; competition with immobilised ligand; 1 µM): 94%
Cc1nn(CC(F)(F)F)cc1Nc1ncc(Br)c(NCCc2cnc[nH]2)n1 — remaining activity (enzyme activity; inhibitor; radiometric; 1 µM): 13%
CC(=O)Nc1c(C(C)=O)c(=O)n(C)c2nc(-c3ccc(Cl)cc3Cl)c(-c3ccc(Cl)cc3)cc12 — remaining binding (cell-free assay; competition with immobilised ligand; 1 µM): 100%
NS(=O)(=O)c1ccc(CNc2ccnc(Nc3cccc(CN4CCOCC4)c3)n2)cc1 — remaining activity (enzyme activity; inhibitor; radiometric; 1 µM): 79%
CN(c1nccc(-c2cnn3ncccc23)n1)C1CC1 — remaining signal (cell-free assay; 1 µM): 93%
NS(=O)(=O)c1ccc(CNc2nc(Nc3cccc(CN4CCOCC4)c3)ncc2Br)cc1 — remaining activity (enzyme activity; inhibitor; radiometric; 1 µM): 23%
c1ccc(N2CCN(Cc3nc4ccccc4[nH]3)CC2)nc1 — remaining binding (binding; competition with immobilised ligand; 1 µM): 89%
